Data published in PubChem BioAssay.
Results filed as inconclusive are left out.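 How the source made its calls, unless noted: active means RAM network inhibition above 8.4% in each of two replicates, 3 SD over the compound average; inconclusive means above 8.4% inhibition in only one replicate; inactive means 8.4% inhibition or less in each replicate.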

Key:
[1] = S. cerevisiae growth inhibition in permissive medium (OD615), pilot counter-assay for S. cerevisiae lifespan shortening project, permissive growth control (AID 705;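 active means growth inhibition above 25% in both replicates, a cutoff set 3 SD above the mean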); conditions: OD615, 24 h, at 10 µM, stronger effect = higher value
How it was run: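 Material: engineered DeaD yeast; compound dosing: one dose 10 µM, DMSO 0.25% final; measure: yeast growth inhibition indicated by reduced 24 h OD615; detection: OD615 turbidity read; incubation: cells pre-grown 4 h, then 24 h compound exposure, 30 °C humidified; medium: permissive synthetic complete medium with raffinose and galactose carbon sources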

[2] = S. cerevisiae growth inhibition in restrictive medium, OD615, pilot screen, restrictive growth control, yeast lifespan reduction project (AID 706;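 active means growth inhibition above a set limit, 3 SD over mean compound inhibition, in both replicates, cut at about 43% in these data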;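 further: modified DeaD lifespan yeast strain shifted to restrictive glucose medium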); conditions: OD615, 48 h, at 10 µM, stronger effect = higher value
How it was run: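 material = engineered S. cerevisiae DeaD strain | medium = glucose-based CSMM-D restrictive medium | times = 4 h pre-incubation, 48 h exposure at 30 °C | technique = OD615 absorbance reading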

[3] = doxorubicin toxicity protection in MRP-1 cells – H69AR cells, CellTiter-Glo, duplicate, MRP-1 activator project, pilot screen (AID 807;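 active means viability increase at or above a cutoff of the median across tested compounds plus 3 SD, cut at about 8.5% in these data, passing the limit was not always enough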;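 further: compound pretreatment 18-22 h then 72 h combined with doxorubicin; 0% = doxorubicin alone and 100% = vehicle without doxorubicin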); conditions: H69AR viability with doxorubicin, CellTiter-Glo luminescence; at 10 µM; stronger effect = higher value
[4] = viability of HCT116 without oncogenic beta-catenin – human colon tumor cells, pilot screen (AID 823;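 active means cell viability at or below a set limit in both duplicate runs, the limit being the all-compound median minus 4 SD, cut at about 23% in these data, passing the limit was not always enough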;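 further: 0% = wells killed by 20 µM Hyamine and 100% = untreated DMSO cell wells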); conditions: HCT116 beta-catenin knockout viability, CellTiter-Glo, 60 h; at 10 µM; stronger effect = lower value
[5] = viability of PTEN-null HCT116 cells – cell-based, HCT116 clonal line, CellTiter-Glo, pilot screen (AID 824;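 active means viability at or below 27.92% in each of two runs, the all-compound median minus 4 SD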;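 further: 0% = 20 µM Hyamine control and 100% = vehicle cell control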); conditions: HCT116 PTEN-deleted viability, 60 h, at 10 µM, stronger effect = lower value
[6] = RAM pathway blockade in budding yeast – dse1pr::URA3 reporter, 5-FOA selection, pilot screen (AID 869;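 active means inhibition over a set limit, the all-compound mean plus 3 SD, in both replicate runs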;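 further: 0% = DMSO wells with no growth and 100% = 10 µM 1-NA-PP1 with full growth; RAM network block rescues cells from 5-FOA so hits raise OD615 growth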); conditions: S. cerevisiae dse1pr::URA3 5-FOA growth, OD615, 2 d; at 10 µM; stronger effect = higher value; strain carries analog-sensitive mutant Cbk1 kinase
[7] = RAM signaling pathway blockade in yeast – S. cerevisiae, Pdr1DBD-CYC8 efflux-inhibited sensitized strain, primary screen (AID 1298);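 further: 0% = DMSO untreated cells without growth and 100% = 10 µM 1-NA-PP1 full growth; higher means more yeast growth rescued from 5-FOA killing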; conditions: S. cerevisiae cbk1-as DSE1-URA3 strain, 5-FOA growth OD615, 2 d; at 50 µM; stronger effect = higher value

CC(C)(Oc1ccc(Cl)cc1)C(=O)N1CCN(c2ccccn2)CC1
inactive: growth inhibition [1] -7.41% | growth inhibition [2] 3.08% | viability increase [3] -2.47% | viability [4] 70.7% | viability [5] 76.1% | inhibition [6] 0.32% | RAM network inhibition [7] -1.34%

O=C(CC12CC3CC(CC(C3)C1)C2)NCO
inactive: growth inhibition [1] 4.32% | growth inhibition [2] 5.98% | viability increase [3] 0.63% | viability [4] 100% | viability [5] 104% | inhibition [6] 1.92% | RAM network inhibition [7] -1.39%

COc1ccc(-n2c(Cc3cccn3C)nnc2SCC(=O)Nc2ccc(C(C)=O)cc2)cc1
inactive: growth inhibition [1] 3.63% | growth inhibition [2] 17.8% | viability increase [3] -3.67% | viability [4] 99.4% | viability [5] 90.8% | inhibition [6] 1.6% | RAM network inhibition [7] 3.56%

Cc1sc2nc(SCC(=O)N3CCOCC3)[nH]c(=O)c2c1C
inactive: growth inhibition [1] -1.58% | growth inhibition [2] -1.96% | viability increase [3] -1.93% | viability [4] 105% | viability [5] 92.2% | inhibition [6] 1.8% | RAM network inhibition [7] 2.17%

COc1ccc(C2C(C(=O)N3CCN(c4ccccc4)CC3)c3ccccc3C(=O)N2C)cc1 (configuration not stated)
inactive: growth inhibition [1] -13.4% | growth inhibition [2] -17.6% | viability increase [3] -4.08% | viability [4] 69.6% | viability [5] 74.9% | inhibition [6] 2.13% | RAM network inhibition [7] 2.38%

CCCN(CCC)CCNC(=O)Cn1cnc2sc(C)c(S(=O)(=O)N3CCOCC3)c2c1=O
inactive: growth inhibition [1] -0.07% | growth inhibition [2] -5.45% | viability increase [3] -2.63% | viability [4] 95.3% | viability [5] 98% | inhibition [6] 0.875% | RAM network inhibition [7] 2.96%

Cc1cc(C)n(-c2ncnc3sc4c(c23)CC(C)CC4)n1 (configuration not stated)
inactive: growth inhibition [1] -1.99% | growth inhibition [2] 6.4% | viability increase [3] -0.82% | viability [4] 89.7% | viability [5] 90.7% | inhibition [6] 1.6% | RAM network inhibition [7] 0.87%

COc1cc2c(=O)n(Cc3ccccc3)c(=O)n(CC(=O)NCC3CCCO3)c2cc1OC (configuration not stated)
inactive: growth inhibition [1] -2.89% | growth inhibition [2] -0.925% | viability increase [3] -0.67% | viability [4] 97.9% | viability [5] 94.1% | inhibition [6] 2.3% | RAM network inhibition [7] 3.29%

Cc1cc(C)nc(/N=C2\NC(=O)CC(C(=O)O)N2CCc2c[nH]c3ccccc23)n1 (configuration not stated)
inactive: growth inhibition [1] -0.875% | growth inhibition [2] -4.41% | viability increase [3] -2.04% | viability [4] 93.3% | viability [5] 84.1% | inhibition [6] 0.67% | RAM network inhibition [7] -0.83%

COc1cccc(C(=O)NCC(c2cccnc2)N2CCN(c3ccccc3OC)CC2)c1 (configuration not stated)
inactive: growth inhibition [1] 1.37% | growth inhibition [2] -13.1% | viability increase [3] -2.58% | viability [4] 84.3% | viability [5] 78% | inhibition [6] 1.87% | RAM network inhibition [7] 1.46%

Cc1ccccc1NC(=O)c1ocnc1C
inactive: growth inhibition [1] -1.01% | growth inhibition [2] -8.43% | viability increase [3] -1.48% | viability [4] 101% | viability [5] 92.3% | inhibition [6] 0.18% | RAM network inhibition [7] 4.25%

Clc1ccc(CSc2nnc(-c3ccccn3)n2Cc2ccco2)c(Cl)c1
inactive: growth inhibition [1] -2.3% | growth inhibition [2] 11.9% | viability increase [3] -3.47% | viability [4] 70.2% | viability [5] 64.1% | inhibition [6] 1.68% | RAM network inhibition [7] 7.51%

CCOC(=O)CSc1nccc(N(C)C)c1C#N
inactive: growth inhibition [1] -5.06% | growth inhibition [2] 7.88% | viability increase [3] 1.04% | viability [4] 99% | viability [5] 100% | inhibition [6] 0.83% | RAM network inhibition [7] 4.81%

Brc1cnc(N2CCCC2)nc1N1CCCCC1
inactive: growth inhibition [1] -5.12% | growth inhibition [2] 2.11% | viability increase [3] -2.63% | viability [4] 86.2% | viability [5] 84.4% | inhibition [6] 2.09% | RAM network inhibition [7] 0%

Cc1ccc(N(CC(=O)NCc2cccnc2)S(C)(=O)=O)cc1C
inactive: growth inhibition [1] -8.32% | growth inhibition [2] -10.2% | viability increase [3] -2.97% | viability [4] 97.3% | viability [5] 98.8% | inhibition [6] 0.71% | RAM network inhibition [7] 2.28%

O=P(O)(CCc1ccncc1)CN1CCCCC1
inactive: growth inhibition [1] -9.59% | growth inhibition [2] -7.67% | viability increase [3] 2.46% | viability [4] 97.3% | viability [5] 101% | inhibition [6] 1.82% | RAM network inhibition [7] -0.01%

CC(=O)Nc1cc2ccc(OC(C)=O)cc2oc1=O
inactive: growth inhibition [1] -15.3% | growth inhibition [2] -13.9% | viability increase [3] -4.23% | viability [4] 107% | viability [5] 93.8% | inhibition [6] 1.62% | RAM network inhibition [7] 0.82%

O=C(C1CC1)N1CCc2cc(Br)cc(S(=O)(=O)NC3CCCCC3)c21
inactive: growth inhibition [1] -3.11% | growth inhibition [2] -25.8% | viability increase [3] 1.71% | viability [4] 88.5% | viability [5] 89.4% | inhibition [6] 0.275% | RAM network inhibition [7] 5.54%

CCc1c(C(C)O)oc2ccc3c(C)cc(=O)oc3c12 (configuration not stated)
inactive: growth inhibition [1] -9.42% | growth inhibition [2] 2.23% | viability increase [3] -3.86% | viability [4] 84.3% | viability [5] 82.2% | inhibition [6] 1.06% | RAM network inhibition [7] 6.56%

CCNc1nc(OCCNS(=O)(=O)c2cc(C)ccc2C)nc(N(C)C)n1
inactive: growth inhibition [1] -7.45% | growth inhibition [2] -11.1% | viability increase [3] -0.92% | viability [4] 78.7% | viability [5] 78.8% | inhibition [6] 0.025% | RAM network inhibition [7] -0.63%

COC(=O)C1=C(C)NC(=O)CC1c1cccc(Cl)c1Cl (configuration not stated)
inactive: growth inhibition [1] -13.4% | growth inhibition [2] -7.53% | viability increase [3] -1.92% | viability [4] 103% | viability [5] 98% | inhibition [6] 2.15% | RAM network inhibition [7] 1.05%

CCCC(=O)C1C(=O)CC(C)(C)C(c2cc(C)no2)C1=O (configuration not stated)
inactive: growth inhibition [1] -22.4% | growth inhibition [2] -12.9% | viability increase [3] 0.5% | viability [4] 103% | viability [5] 98.7% | inhibition [6] -0.1% | RAM network inhibition [7] -1.09%

C=CCn1c(=N)n(CC(O)COc2ccc(OC)cc2)c2ccccc21 (configuration not stated)
inactive: growth inhibition [1] -10.9% | growth inhibition [2] 1.67% | viability increase [3] -4.96% | viability [4] 64.8% | viability [5] 69% | inhibition [6] -0.445% | RAM network inhibition [7] -0.51%

CCOC(=O)CNC(=O)c1c2c(nc3ccccc13)CCCC2
inactive: growth inhibition [1] -6.83% | growth inhibition [2] -1.75% | viability increase [3] -5.37% | viability [4] 95.4% | viability [5] 88.2% | inhibition [6] 2.68% | RAM network inhibition [7] 5.74%

COC(=O)C1=C(C)N(c2cc(Cl)cc(Cl)c2)C(=O)C1
inactive: growth inhibition [1] -2.8% | growth inhibition [2] -18.3% | viability increase [3] -6.24% | viability [4] 28.2% | viability [5] 45.7% | inhibition [6] 0.14% | RAM network inhibition [7] 2.04%

C=CCn1c(=O)/c(=C/c2cc(OC)c(OC)c(OC)c2)s/c1=C(/C#N)c1nc2ccccc2n1C
inactive: growth inhibition [1] -4.25% | growth inhibition [2] 8.29% | viability increase [3] -3.61% | viability [4] 46.3% | viability [5] 50.9% | inhibition [6] 3.67% | RAM network inhibition [7] 4.52%

COc1ccc(CN2CC34C=CC(O3)C(C(=O)O)C4C2=O)cc1 (configuration not stated)
inactive: growth inhibition [1] -1.83% | growth inhibition [2] -0.315% | viability increase [3] -0.17% | viability [4] 92.6% | viability [5] 97.1% | inhibition [6] 0.585% | RAM network inhibition [7] 3.17%

COc1cccc(N2CCN(C3CC(=O)N(c4ccc(Cl)cc4)C3=O)CC2)c1 (configuration not stated)
inactive: growth inhibition [1] -8.98% | growth inhibition [2] -2.62% | viability increase [3] -0.33% | viability [4] 96.2% | viability [5] 91.6% | inhibition [6] 0.57% | RAM network inhibition [7] 5.46%

CCOc1ccc(C2C(C#N)=C(N)SC(N)=C2C#N)cc1OCC
inactive: growth inhibition [1] 12.6% | growth inhibition [2] -4.33% | viability increase [3] -0.77% | viability [4] 103% | viability [5] 91.5% | inhibition [6] 0.96% | RAM network inhibition [7] 7.43%

COc1cc(C2C(C(N)=O)=C(C)Nc3nc(CCCO)nn32)cc(OC)c1OC (configuration not stated)
inactive: growth inhibition [1] -3.16% | growth inhibition [2] -9.14% | viability increase [3] -0.36% | viability [4] 101% | viability [5] 95% | inhibition [6] 0.785% | RAM network inhibition [7] 0.15%

CCOC(=O)c1c(C)n(C)c2ccc(OCC(O)CN3CCN(C)CC3)cc12 (configuration not stated)
inactive: growth inhibition [1] -9.58% | growth inhibition [2] -16.5% | viability increase [3] -1.87% | viability [4] 96.2% | viability [5] 106% | inhibition [6] 1.1% | RAM network inhibition [7] -0.99%

O=C(CSc1ccccn1)c1ccc2c(c1)OCO2
inactive: growth inhibition [1] -3.07% | growth inhibition [2] 9.94% | viability increase [3] -0.21% | viability [4] 99.2% | viability [5] 96.2% | inhibition [6] 0.92% | RAM network inhibition [7] 2.86%

COc1ccc2c(C)cc(=O)oc2c1C
inactive: growth inhibition [1] 2.89% | growth inhibition [2] -2.73% | viability increase [3] -2.26% | viability [4] 102% | viability [5] 94.7% | inhibition [6] 1.96% | RAM network inhibition [7] 5.35%

COc1ccccc1C(=O)Nc1ccc2oc(-c3ccc(F)cc3)nc2c1
inactive: growth inhibition [1] -2.88% | growth inhibition [2] 0.83% | viability increase [3] -2.78% | viability [4] 96% | viability [5] 96.5% | inhibition [6] 2.88% | RAM network inhibition [7] 1.85%

CCc1cc2c(=O)c(Oc3ccccc3F)c(C)oc2c(CN(C)C)c1O
inactive: growth inhibition [1] -5.07% | growth inhibition [2] 9.37% | viability increase [3] -7.21% | viability [4] 95.2% | viability [5] 89.1% | inhibition [6] 3.73% | RAM network inhibition [7] 6.03%

CS(=O)(=O)c1ccc(C(=O)NC2CCOC2=O)cc1 (configuration not stated)
inactive: growth inhibition [1] -2.63% | growth inhibition [2] -3.86% | viability increase [3] -1.85% | viability [4] 102% | viability [5] 97.6% | inhibition [6] -0.295% | RAM network inhibition [7] 4.25%
